Data: ChEMBL document CHEMBL1144097, “Triterpene trimers from Maytenus scutioides: cycloaddition compounds?” (J Nat Prod, 1999)
The source made the active and inactive calls.

Legend:
Klebsiella pneumoniae = test: Antibacterial activity against Klebsiella pneumoniae CECT 367 upto 40 ug/mL by disk diffusion test; assay type: functional, organism-based
How it was run: (§1)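 Agar disk diffusion test. Bacterial strains were maintained on Nutrient Agar and the Candida albicans yeast on Sabouraud Agar, both at 37 °C.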

Bacillus pumilus = test: Antibacterial activity against Bacillus pumilus CECT 29 upto 40 ug/mL by disk diffusion test; assay type: functional, organism-based; how it was run: as §1
[1] = system: Staphylococcus saprophyticus; test: Antibacterial activity against Staphylococcus saprophyticus CECT 235 upto 40 ug/mL by disk diffusion test; assay type: functional, organism-based; how it was run: as §1
Proteus mirabilis = test: Antibacterial activity against Proteus mirabilis CECT 170 upto 40 ug/mL by disk diffusion test; assay type: functional, organism-based; how it was run: as §1
Staphylococcus aureus = test: Antibacterial activity against Staphylococcus aureus ATCC 6538 upto 40 ug/mL by disk diffusion test; assay type: functional, organism-based; how it was run: as §1
Bacillus subtilis = test: Antibacterial activity against Bacillus subtilis CECT 39 upto 40 ug/mL by disk diffusion test; assay type: functional, organism-based; how it was run: as §1
Priestia megaterium = test: Antibacterial activity against Bacillus megaterium CECT 44 upto 40 ug/mL by disk diffusion test; assay type: functional, organism-based; how it was run: as §1
Micrococcus luteus = test: Antibacterial activity against Micrococcus luteus CECT 241 upto 40 ug/mL by disk diffusion test; assay type: functional, organism-based; how it was run: as §1
Paenibacillus alvei = test: Antibacterial activity against Bacillus alvei CECT 2 upto 40 ug/mL by disk diffusion test; assay type: functional, organism-based; how it was run: as §1
Hafnia alvei = test: Antibacterial activity against Enterobacter hafniae CECT 400 upto 40 ug/mL by disk diffusion test; assay type: functional, organism-based; how it was run: as §1
Candida albicans = test: Antifungal activity against Candida albicans UBC 1 upto 40 ug/mL by disk diffusion test; assay type: functional, organism-based; how it was run: as §1
Staphylococcus warneri = test: Antibacterial activity against Staphylococcus warneri CECT 236 upto 40 ug/mL by disk diffusion test; assay type: functional, organism-based; how it was run: as §1
Escherichia coli = test: Antibacterial activity against Escherichia coli CECT 99 upto 40 ug/mL by disk diffusion test; assay type: functional, organism-based; how it was run: as §1
[2] = system: Staphylococcus epidermidis; test: Antibacterial activity against Staphylococcus epidermidis CECT 232 upto 40 ug/mL by disk diffusion test; assay type: functional, organism-based; how it was run: as §1
Pseudomonas aeruginosa = test: Antibacterial activity against Pseudomonas aeruginosa AK 958 upto 40 ug/mL by disk diffusion test; assay type: functional, organism-based; how it was run: as §1
HEp-2 = test: Cytotoxicity against human Hep2 cells upto 40 ug/mL by MTT reduction assay; assay type: functional, cell-based
How it was run: (§2)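 Cells were grown as monolayers in DMEM with 10% newborn calf serum and 1% penicillin-streptomycin mixture. They were kept at 37 °C, 5% CO2 and 90% humidity. Viability was read by colorimetric MTT reduction.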

Bacillus cereus = test: Antibacterial activity against Bacillus cereus CECT 496 upto 40 ug/mL by disk diffusion test; assay type: functional, organism-based; how it was run: as §1
Staphylococcus = test: Antibacterial activity against Staphylococcus albus SAB C1 upto 40 ug/mL by disk diffusion test; assay type: functional, organism-based; how it was run: as §1
Salmonella typhimurium = test: Antibacterial activity against Salmonella Typhimurium UBC 2 upto 40 ug/mL by disk diffusion test; assay type: functional, organism-based; settings: Salmonella enterica subsp. enterica serovar Typhimurium; how it was run: as §1
HeLa = test: Cytotoxicity against human HeLa cells upto 40 ug/mL by MTT reduction assay; assay type: functional, cell-based; how it was run: as §2
Salmonella sp. = test: Antibacterial activity against Salmonella sp. CECT 456 upto 40 ug/mL by disk diffusion test; assay type: functional, organism-based; how it was run: as §1

Measured: Activity

COC(=O)[C@]1(C)CC[C@]2(C)CC[C@]3(C)C4=CC=C5C(=CC(=O)[C@@]6(O)Oc7c(cc8c(c7C)[C@H]7Oc9c(cc%10c(c9C)CCC9[C@@]%10(C)CC[C@@]%10(C)[C@@H]%11C[C@](C)(C(=O)OC)CC[C@]%11(C)CC[C@]9%10C)O[C@H]7C7[C@@]8(C)CC[C@@]8(C)[C@@H]9C[C@](C)(C(=O)OC)CC[C@]9(C)CC[C@]78C)O[C@@]56C)[C@]4(C)CC[C@@]3(C)[C@@H]2C1 (stereo partly specified)
inactive: all assays above
